Assay results taken from ChEMBL document CHEMBL5038577, “First-Time Disclosure of CVN424, a Potent and Selective GPR6 Inverse Agonist for the Treatment of Parkinson's Disease: Discovery, Pharmacological Validation, and Identification of a Clinical Candidate” (J Med Chem, 2021).
The source made the active and inactive calls. The calls are words filed in the database; no cut-off is given here.

Columns and labels:
[1] = Permeability of compound across apical to basolateral side in pig LLC-PK1 cells expressing MDR1; format: ADME, cell-based, Sus scrofa; conditions: read-out: permeability
[2] = Intrinsic clearance in human liver microsomes; format: ADME, Microsome; conditions: read-out: CLH
[3] = Intrinsic clearance in human hepatocytes; format: ADME, cell-based, Hepatocyte; conditions: read-out: CLH
[4] = Lipophilicity, log D of compound; format: physicochemical; conditions: octanol/water
[5] = Unbound intrinsic clearance in human hepatocytes; format: ADME, cell-based, Hepatocyte
[6] = molecular target: T1, G-protein coupled receptor 6 (Homo sapiens, UniProt P46095); experiment: Displacement of 3H-RL338 from human GPR6 expressed in T-REx-CHO-GPR6 cells assessed as inhibition constant by competition binding assay; format: cell-based
How it was run: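 Competition filtration binding on membranes from doxycycline-inducible T-REx-CHO cells expressing human GPR6 (15 μg/well). Tracer is 3H-RL-338, and test compound top concentration is 5 μM final. Buffer: 50 mM Tris pH 7.4, 50 mM NaCl, 6 mM MgCl2, 0.1% fatty acid free BSA, protease inhibitors. Incubated 2 h at room temperature, filtered, washed cold, scintillation counted. IC50 comes from a four-parameter fit; Ki by Cheng–Prusoff using the 3H-RL-338 Kd (2.4 or 5 nM, by batch).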

P-gp (MDR1, ABCB1) = P-gp (MDR1, ABCB1) (Homo sapiens, UniProt P08183); experiment: Substrate activity at P-gp (unknown origin) transfected in pig LLC-PK1 cells expressing MDR1 gene assessed as efflux ratio; format: ADME, cell-based
[7] = molecular target: Voltage-gated inwardly rectifying potassium channel KCNH2 (Homo sapiens, UniProt Q12809); experiment: Inhibition of human ERG; format: toxicity
[8] = molecular target: T1, G-protein coupled receptor 6; experiment: Inverse agonist activity at human GPR6 expressed in CHO-K1 cells assessed as modulation of cAMP level incubated for 20 hrs by TR-FRET assay; format: functional, cell-based
How it was run: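 T-REx-CHO-K1 cells stably carrying tetracycline-inducible human GPR6 were induced with 2.0 μg/mL doxycycline for 20 h at 37 °C. No agonist was added, since receptor constitutive activity is used. Compound in Krebs Ringer's buffer with 0.5% fatty acid free BSA for 45 min at 37 °C. cAMP read by Eu-cAMP tracer/ULight anti-cAMP antibody TR-FRET. Four-parameter logistic fit; EC50 is the mean of ≥2 experiments, triplicate concentrations.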

[9] = molecular target: T1, G-protein coupled receptor 6; experiment: Inverse agonist activity at human GPR6 expressed in CHO-K1 cells assessed as modulation of cAMP level incubated for 20 hrs by TR-FRET assay relative to control; format: functional, cell-based; conditions: filed as inverse agonist
How it was run: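 T-REx-CHO-K1 cells stably carrying tetracycline-inducible human GPR6 were induced with 2.0 μg/mL doxycycline for 20 h at 37 °C. Constitutive activity was measured with no agonist. Compound in Krebs Ringer's buffer with 0.5% fatty-acid-free BSA was added for 45 min at 37 °C. Eu-cAMP tracer (10 min) and ULight anti-cAMP antibody (1 h, RT) followed for TR-FRET. Four-parameter logistic fit; ≥2 experiments, triplicate.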

hERG (KCNH2) = hERG (KCNH2) (Homo sapiens, UniProt Q12809); experiment: Inhibition of human ERG at 10 uM relative to control; format: toxicity
Homo sapiens [10] = organism: Homo sapiens; experiment: Selectivity for human GPR6 over human GRP12 assessed as fold change
Homo sapiens [11] = organism: Homo sapiens; experiment: Selectivity for human GPR6 over human GRP3 assessed as fold change
Cytochrome P450 2D6 = Cytochrome P450 2D6 (Homo sapiens, UniProt P10635); experiment: Inhibition of CYP2D6 (unknown origin); format: ADME
Mus musculus [12] = experiment: Reversal of haloperidol-induced catalepsy in C57BL/6 mouse assessed as reduction in catalepsy at 0.3 mg/kg, ip measured after 120 min; format: functional, organism-based
How it was run: (§1)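 Wild-type C57BL/6J and GPR6 knock-out male mice (n = 6/group): KW6002 at 0.3 mg/kg i.p. given with haloperidol 1 mg/kg i.p. Bar test at 120 min: bar 2' high, maximum 60 s, three trials averaged.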

Mus musculus [13] = experiment: Reversal of haloperidol-induced catalepsy in GPR6 knock out mouse assessed as reduction in catalepsy at 0.3 mg/kg, ip measured after 120 min; format: functional, organism-based; how it was run: as §1
Rattus norvegicus [14] = experiment: Reversal of haloperidol-induced catalepsy in Sprague-Dawley rat assessed as reduction in catalepsy at 0.6 mg/kg, ip measured after 120 min; format: functional, organism-based
How it was run: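 Positive-control arm in male Sprague-Dawley rats (n = 9–10/group): A2A antagonist KW6002 at 0.6 mg/kg i.p., given together with haloperidol 1 mg/kg i.p. Bar test at 120 min: bar 6' high, up to 60 s, mean of three trials.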

Rattus norvegicus [15] = experiment: Reversal of haloperidol-induced catalepsy in Sprague-Dawley rat assessed as reduction in catalepsy at 0.1 to 30 mg/kg, sc measured after 120 min; format: functional, organism-based; conditions: dose 0.1-30 mg/kg
How it was run: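 Male Sprague-Dawley rats (n = 9–10/group) received haloperidol 1 mg/kg i.p. together with vehicle (10% DMSO, 0.5% methylcellulose) or compound at 0.1–30 mg/kg s.c. Bar test at 120 min: front paws placed on a bar 6' high, time recorded up to 60 s. Three trials were averaged.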

Mus musculus [16] = experiment: Reversal of haloperidol-induced catalepsy in GPR6 knock out mouse assessed as reduction in catalepsy at 30 mg/kg, sc measured after 120 min; format: functional, organism-based
How it was run: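 Male GPR6 knock-out mice (n = 6/group) received haloperidol 1 mg/kg i.p. with vehicle (10% DMSO, 0.5% methylcellulose) or compound 30 mg/kg s.c. at the same time. Bar test at 120 min: bar 2' high, up to 60 s, average of three trials.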

Sequence of Cytochrome P450 2D6 (P10635 whole entry): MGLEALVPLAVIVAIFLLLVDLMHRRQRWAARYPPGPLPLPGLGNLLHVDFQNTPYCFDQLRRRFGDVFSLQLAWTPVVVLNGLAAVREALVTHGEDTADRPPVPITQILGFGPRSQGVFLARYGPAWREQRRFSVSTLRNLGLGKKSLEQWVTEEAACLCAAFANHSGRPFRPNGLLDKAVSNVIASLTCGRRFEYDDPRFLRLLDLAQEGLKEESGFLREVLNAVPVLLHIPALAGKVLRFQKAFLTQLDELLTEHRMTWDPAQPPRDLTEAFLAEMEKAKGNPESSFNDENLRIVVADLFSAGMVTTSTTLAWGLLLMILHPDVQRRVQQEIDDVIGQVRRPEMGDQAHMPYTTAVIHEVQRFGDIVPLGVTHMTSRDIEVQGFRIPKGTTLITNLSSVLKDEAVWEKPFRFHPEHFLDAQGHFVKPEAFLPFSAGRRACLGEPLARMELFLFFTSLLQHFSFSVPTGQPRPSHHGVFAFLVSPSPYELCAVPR
Sequence of hERG (KCNH2) (Q12809 whole entry): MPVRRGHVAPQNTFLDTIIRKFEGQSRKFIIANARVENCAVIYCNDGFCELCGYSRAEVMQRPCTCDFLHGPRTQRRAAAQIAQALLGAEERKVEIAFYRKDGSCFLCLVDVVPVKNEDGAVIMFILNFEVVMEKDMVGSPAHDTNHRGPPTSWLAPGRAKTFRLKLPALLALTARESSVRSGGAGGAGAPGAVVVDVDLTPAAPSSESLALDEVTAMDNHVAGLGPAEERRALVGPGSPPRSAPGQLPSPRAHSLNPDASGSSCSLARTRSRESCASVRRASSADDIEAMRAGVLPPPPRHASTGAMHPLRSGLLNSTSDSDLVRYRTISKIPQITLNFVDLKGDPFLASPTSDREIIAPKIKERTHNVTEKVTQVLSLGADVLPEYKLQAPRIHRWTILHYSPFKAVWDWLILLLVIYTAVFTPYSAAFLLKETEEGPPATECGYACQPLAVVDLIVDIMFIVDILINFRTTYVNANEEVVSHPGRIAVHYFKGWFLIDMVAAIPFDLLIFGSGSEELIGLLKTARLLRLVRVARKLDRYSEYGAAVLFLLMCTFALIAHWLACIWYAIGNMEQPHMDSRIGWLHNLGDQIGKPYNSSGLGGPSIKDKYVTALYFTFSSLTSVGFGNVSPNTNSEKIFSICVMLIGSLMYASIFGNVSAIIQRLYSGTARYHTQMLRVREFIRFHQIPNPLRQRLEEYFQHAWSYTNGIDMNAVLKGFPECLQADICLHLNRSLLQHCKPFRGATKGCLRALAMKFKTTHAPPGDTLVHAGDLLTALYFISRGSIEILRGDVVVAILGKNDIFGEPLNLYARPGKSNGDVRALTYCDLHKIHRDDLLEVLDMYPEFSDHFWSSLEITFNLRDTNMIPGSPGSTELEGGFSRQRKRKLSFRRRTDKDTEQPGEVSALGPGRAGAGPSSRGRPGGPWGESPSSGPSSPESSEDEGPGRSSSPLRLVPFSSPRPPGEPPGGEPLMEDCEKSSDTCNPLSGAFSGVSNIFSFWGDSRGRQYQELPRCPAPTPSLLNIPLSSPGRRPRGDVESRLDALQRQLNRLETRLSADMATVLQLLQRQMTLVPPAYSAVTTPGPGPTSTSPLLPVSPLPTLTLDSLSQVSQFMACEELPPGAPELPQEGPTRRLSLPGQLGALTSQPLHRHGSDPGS
T1 sequence (P46095 whole entry): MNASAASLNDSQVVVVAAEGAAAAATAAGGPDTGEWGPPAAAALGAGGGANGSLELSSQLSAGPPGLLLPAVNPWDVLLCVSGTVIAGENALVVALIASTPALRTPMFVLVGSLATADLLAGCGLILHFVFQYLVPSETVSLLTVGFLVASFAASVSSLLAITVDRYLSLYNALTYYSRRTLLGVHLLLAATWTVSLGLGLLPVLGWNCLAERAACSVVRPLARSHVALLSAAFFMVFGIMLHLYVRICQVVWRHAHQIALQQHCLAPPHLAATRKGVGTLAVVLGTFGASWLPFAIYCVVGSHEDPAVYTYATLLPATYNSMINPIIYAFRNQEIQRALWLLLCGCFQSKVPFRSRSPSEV
Sequence of P-gp (MDR1, ABCB1) (P08183 whole entry): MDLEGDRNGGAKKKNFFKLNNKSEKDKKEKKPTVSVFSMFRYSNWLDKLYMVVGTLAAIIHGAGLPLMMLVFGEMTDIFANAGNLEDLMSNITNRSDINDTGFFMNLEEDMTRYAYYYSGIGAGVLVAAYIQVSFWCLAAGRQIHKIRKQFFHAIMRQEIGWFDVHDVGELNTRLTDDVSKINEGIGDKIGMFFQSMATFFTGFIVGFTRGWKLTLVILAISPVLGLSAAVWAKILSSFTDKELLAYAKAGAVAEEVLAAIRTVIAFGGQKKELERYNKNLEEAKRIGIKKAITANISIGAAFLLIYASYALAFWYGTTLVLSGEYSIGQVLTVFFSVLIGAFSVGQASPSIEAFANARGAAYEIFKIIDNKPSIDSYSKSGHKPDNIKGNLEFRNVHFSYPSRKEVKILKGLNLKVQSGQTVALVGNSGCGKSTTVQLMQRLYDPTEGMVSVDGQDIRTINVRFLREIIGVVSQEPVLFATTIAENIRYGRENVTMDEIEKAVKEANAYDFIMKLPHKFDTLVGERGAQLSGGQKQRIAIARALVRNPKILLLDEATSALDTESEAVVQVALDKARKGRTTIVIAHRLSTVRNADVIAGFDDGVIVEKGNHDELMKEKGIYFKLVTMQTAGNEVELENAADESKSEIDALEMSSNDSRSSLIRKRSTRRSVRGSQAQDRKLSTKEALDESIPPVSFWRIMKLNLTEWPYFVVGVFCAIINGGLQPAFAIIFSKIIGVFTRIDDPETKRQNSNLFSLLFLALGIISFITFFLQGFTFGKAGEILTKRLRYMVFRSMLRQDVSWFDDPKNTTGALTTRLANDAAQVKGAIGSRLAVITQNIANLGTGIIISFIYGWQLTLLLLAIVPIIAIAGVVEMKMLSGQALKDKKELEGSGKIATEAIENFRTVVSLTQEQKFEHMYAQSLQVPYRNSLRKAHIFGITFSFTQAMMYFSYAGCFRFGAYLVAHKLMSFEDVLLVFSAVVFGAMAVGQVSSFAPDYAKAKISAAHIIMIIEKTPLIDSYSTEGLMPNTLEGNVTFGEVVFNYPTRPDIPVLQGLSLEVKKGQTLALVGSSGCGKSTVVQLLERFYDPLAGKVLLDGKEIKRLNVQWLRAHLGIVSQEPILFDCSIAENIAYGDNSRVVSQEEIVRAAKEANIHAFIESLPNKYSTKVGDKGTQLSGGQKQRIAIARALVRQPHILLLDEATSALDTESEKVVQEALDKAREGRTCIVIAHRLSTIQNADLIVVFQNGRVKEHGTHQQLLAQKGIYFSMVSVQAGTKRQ
Sequence of Voltage-gated inwardly rectifying potassium channel KCNH2 (Q12809 whole entry): as the sequence (Q12809 whole entry) above

Row | Compound | EC50 [8] [nM] | Emax [9] [%] | inhibition at 10 µM (hERG (KCNH2)) [%] | fold change (FC) (Homo sapiens [10]) | fold change (FC) (Homo sapiens [11]) | IC50 (Cytochrome P450 2D6) [nM] | further results
1 | CC(=O)N1CCc2nc(N3CCC(Oc4ccc(F)cc4F)CC3)c(N[C@@H]3CCOC3)nc2C1 | 38000 |  |  |  |  |  | Papp A→B [1]: 17 ×10⁻⁶ cm/s; CLint scaled [2]: 62 mL/min/kg; CLint scaled [3]: 48 mL/min/kg; logD [4]: 3.6; fraction unbound [5]: 0.51; Ki [6]: 9.4 nM; efflux ratio (P-gp (MDR1, ABCB1)): 0.7; IC50 [7]: 3500 nM
2 | Cc1cccc(CN2CCN(c3nc4ccccc4nc3NC3CC3)CC2)c1 | 14000 | 110 |  |  |  |  | 
3 | Cc1cc2nc(NC3CC3)c(N3CCN(Cc4ccc(F)cc4F)CC3)nc2cn1 | 29 |  | 23 | 78 | 14 | 3980 | 
4 | Cc1cc2nc(N3CCC(Oc4ccc(F)cc4F)CC3)c(NC(C)C)nc2cn1 | 61000 |  | 71 | 47 | 19 | 3980 | 
5 | Clc1ccc(Cl)c(CN2CCN(c3nc4ccncc4nc3NC3CC3)CC2)c1 | 55 | 102 |  |  |  |  | 
6 | CC(C)Nc1nc2ccncc2nc1N1CCN(Cc2ccc(F)cc2F)CC1 | 21 |  |  | 14 | 9 |  | 
7 | CC(C)Nc1nc2c(nc1N1CCC(Oc3ccc(F)cc3F)CC1)CCN(C)C2 | 89 |  | 36 | 69 | 21 | > 10000 | 
8 | CCn1c(=O)c2c(nc(/C=C/c3ccc(OC)c(OC)c3)n2C)n(CC)c1=O |  |  |  |  |  |  | Activity (Mus musculus [12]): Active; Activity (Mus musculus [13]): Active; Activity (Rattus norvegicus [14]): Active
9 | CC(C)Nc1nc2cc(C#N)ncc2nc1N1CCC(Oc2ccc(F)cc2F)CC1 | 55 |  |  | 13 | 6 |  | 
10 | Cc1ccc2nc(N3CCN(Cc4cc(Cl)ccc4Cl)CC3)c(NC3CC3)nc2c1 | 16000 | 90 |  |  |  |  | 
11 | Fc1ccc2nc(N3CCN(Cc4cc(Cl)ccc4Cl)CC3)c(NC3CC3)nc2c1 | 1200 | 90 |  |  |  |  | 
12 | CCC(=O)N1CCc2nc(N3CCN(Cc4ccc(F)cc4F)CC3)c(NC(C)C)nc2C1 | 30 |  |  | 16 | 20 | > 10000 | 
13 | Fc1ccc(Cl)cc1CN1CCN(c2nc3cnccc3nc2NC2CC2)CC1 | 29 |  |  | 15 | 638 |  | 
14 | Clc1ccc(Cl)c(CN2CCN(c3nc4ccccc4nc3NC3CC3)CC2)c1 | 2100 | 89 |  |  |  |  | 
15 | N#Cc1ccc2nc(N3CCN(Cc4cc(Cl)ccc4Cl)CC3)c(NC3CC3)nc2c1 | 174 | 107 |  |  |  |  | 
16 | Cc1cc2nc(NC(C)C)c(N3CCC(Oc4ccc(F)cc4F)CC3)nc2cn1 | 16 |  | 75 | 27 | 13 | 6310 | 
17 | Cc1cc2nc(N3CCC(Oc4ccc(F)cc4F)CC3)c(NC3CC3)nc2cn1 | 95 |  |  | 105 | 19 | 6310 | 
18 | COc1ccc2nc(N3CCN(Cc4cc(Cl)ccc4Cl)CC3)c(NC3CC3)nc2c1 | 4100 | 90 |  |  |  |  | 
19 | Cc1cccc(CN2CCN(c3nc4nonc4nc3NC3CC3)CC2)c1 | 43000 | 73 |  |  |  |  | 
20 | Fc1ccc(F)c(CN2CCN(c3nc4cnccc4nc3NC3CC3)CC2)c1 | 151 |  | 40 |  |  | 126 | 
21 | CN(C)C(=O)c1ccc2nc(NC3CC3)c(N3CCN(Cc4cc(Cl)ccc4Cl)CC3)nc2c1 | 90 | 105 |  |  |  |  | 
22 | Cc1cc2nc(NC3CC3)c(N3CCC(Oc4ccc(F)cc4F)CC3)nc2cn1 | 29 |  | 75 | 105 | 19 | 6310 | 
23 | Clc1ccc(Cl)c(CN2CCN(c3nc4cnccc4nc3NC3CC3)CC2)c1 | 53 | 110 |  |  |  |  | 
24 | Cc1cc2nc(NC(C)C)c(N3CCN(Cc4ccc(F)cc4F)CC3)nc2cn1 | 51000 |  | 13 | 19 | 5 | 3980 | 
25 | Fc1ccc(CN2CCN(c3nc4cnccc4nc3NC3CC3)CC2)c(F)c1 | 39 |  | 40 | 80 | 21 | 50.1 | Papp A→B [1]: 16 ×10⁻⁶ cm/s; Activity (Rattus norvegicus [15]): Dose-Dependent Effect; Ki [6]: 7 nM; Activity (Mus musculus [16]): inactive; efflux ratio (P-gp (MDR1, ABCB1)): 0.5
